In ChEMBL document CHEMBL1124495 (1989):
≈ marks a conversion by molar mass, not a printed value.

Key:
Assay type in all cases: functional
Enterococcus faecalis = assay: Antibacterial activity carried out in vitro against Streptococcus faecalis UCI 85-30
Serratia marcescens = assay: Antibacterial activity carried out in vitro against Serratia marcescens MOR 84-41
Staphylococcus aureus [1] = assay: Antibacterial activity carried out in vitro against Staphylococcus aureus K82-26
Staphylococcus aureus [2] = assay: Antibacterial activity carried out in vitro against Staphylococcus aureus VGH 84-47
Staphylococcus aureus [3] = assay: Antibacterial activity carried out in vitro against Staphylococcus aureus Smith(MP)
Klebsiella pneumoniae = assay: Antibacterial activity carried out in vitro against Klebsiella pneumoniae CMC 84-31
Staphylococcus aureus [4] = assay: Antibacterial activity carried out in vitro against Staphylococcus aureus ATCC 29213
Enterobacter cloacae = assay: Antibacterial activity carried out in vitro against Enterobacter cloacae VHG 84-39
Escherichia coli [5] = assay: Antibacterial activity carried out in vitro against Escherichia coli MOR 84-20
Pseudomonas aeruginosa = assay: Antibacterial activity carried out in vitro against Pseudomonas aeruginosa K84-16
Escherichia coli [6] = assay: Antibacterial activity carried out in vitro against Escherichia coli ATCC 25922
Escherichia coli [7] = assay: Antibacterial activity carried out in vitro against Escherichia coli #311(MP)
Staphylococcus aureus [8] = assay: Activity was determined after peroral administration against Staphylococcus aureus Smith(MP) in mouse protection test; conditions: po
Summary of the method: (§1)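 CD-1 female mice (20 ± 2 g) infected intraperitoneally with 0.5 mL standardized bacterial suspension: E. coli #311 in trypticase-soy broth, S. aureus Smith in 5% hog gastric mucin. Treated 0.5 h post-infection, oral or subcutaneous, 2-fold dose increments in 0.5 mL 0.2% aqueous agar, five mice per dose. 7-day survival pooled from three tests; ED50 by probit analysis.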

Escherichia coli [9] = assay: Activity was determined after subcutaneous administration against Escherichia coli #311(MP) in mouse protection test; conditions: sc; summary of the method: as §1
Escherichia coli [10] = assay: Activity was determined after peroral administration against Escherichia coli #311(MP) in mouse protection test; conditions: po; summary of the method: as §1
Staphylococcus aureus [11] = assay: Activity was determined after subcutaneous administration against Staphylococcus aureus Smith(MP) in mouse protection test; conditions: sc; summary of the method: as §1

Row | MIC (Enterococcus faecalis) | MIC (Serratia marcescens) | MIC (Staphylococcus aureus [1]) | MIC (Staphylococcus aureus [2]) | MIC (Staphylococcus aureus [3]) | MIC (Klebsiella pneumoniae) | MIC (Staphylococcus aureus [4]) | MIC (Enterobacter cloacae) | MIC (Escherichia coli [5]) | MIC (Pseudomonas aeruginosa) | MIC (Escherichia coli [6]) | MIC (Escherichia coli [7]) | SMILES | ED50 (Staphylococcus aureus [8]) | ED50 (Escherichia coli [9]) | ED50 (Escherichia coli [10]) | ED50 (Staphylococcus aureus [11])
1 | > 128 µg/mL | > 128 µg/mL | 32 µg/mL (≈ 89.8 µM) | 128 µg/mL (≈ 359 µM) | 64 µg/mL (≈ 180 µM) | > 128 µg/mL | 128 µg/mL (≈ 359 µM) | > 128 µg/mL | > 128 µg/mL | > 128 µg/mL | > 128 µg/mL | > 128 µg/mL | CCn1cc(C(=O)O)c(=O)c2c(N3CCOCC3)c(F)c(F)c(F)c21 | – | – | – | –
2 | > 128 µg/mL | > 128 µg/mL | > 128 µg/mL | > 128 µg/mL | > 128 µg/mL | > 128 µg/mL | > 128 µg/mL | > 128 µg/mL | > 128 µg/mL | > 128 µg/mL | > 128 µg/mL | > 128 µg/mL | CCn1cc(C(=O)O)c(=O)c2c(N3CCN(C)CC3)c(F)c(F)c(F)c21 | – | – | – | –
3 | > 128 µg/mL | 4 µg/mL (≈ 10.4 µM) | 16 µg/mL (≈ 41.7 µM) | 32 µg/mL (≈ 83.5 µM) | 32 µg/mL (≈ 83.5 µM) | 8 µg/mL (≈ 20.9 µM) | 64 µg/mL (≈ 167 µM) | 8 µg/mL (≈ 20.9 µM) | 4 µg/mL (≈ 10.4 µM) | > 128 µg/mL | 4 µg/mL (≈ 10.4 µM) | 4 µg/mL (≈ 10.4 µM) | CC(C)n1cc(C(=O)O)c(=O)c2c(F)c(F)c(N3CCN(C)CC3)c(F)c21 | – | – | – | –
4 | 32 µg/mL (≈ 86.6 µM) | 0.25 µg/mL (≈ 0.677 µM) | 2 µg/mL (≈ 5.42 µM) | 2 µg/mL (≈ 5.42 µM) | 2 µg/mL (≈ 5.42 µM) | 0.5 µg/mL (≈ 1.35 µM) | 2 µg/mL (≈ 5.42 µM) | 0.5 µg/mL (≈ 1.35 µM) | 0.25 µg/mL (≈ 0.677 µM) | 32 µg/mL (≈ 86.6 µM) | 0.12 µg/mL (≈ 0.325 µM) | 0.25 µg/mL (≈ 0.677 µM) | CCn1cc(C(=O)O)c(=O)c2c(F)c(F)c(N3CCN(C)CC3)c(F)c21 | – | – | – | –
5 | 32 µg/mL (≈ 89.8 µM) | 1 µg/mL (≈ 2.81 µM) | 1 µg/mL (≈ 2.81 µM) | 1 µg/mL (≈ 2.81 µM) | 1 µg/mL (≈ 2.81 µM) | 4 µg/mL (≈ 11.2 µM) | 1 µg/mL (≈ 2.81 µM) | 4 µg/mL (≈ 11.2 µM) | 4 µg/mL (≈ 11.2 µM) | 64 µg/mL (≈ 180 µM) | 4 µg/mL (≈ 11.2 µM) | 2 µg/mL (≈ 5.61 µM) | CCn1cc(C(=O)O)c(=O)c2c(F)c(F)c(N3CCOCC3)c(F)c21 | – | – | – | –
6 | 64 µg/mL (≈ 147 µM) | 2 µg/mL (≈ 4.59 µM) | 2 µg/mL (≈ 4.59 µM) | 4 µg/mL (≈ 9.19 µM) | 2 µg/mL (≈ 4.59 µM) | 2 µg/mL (≈ 4.59 µM) | 2 µg/mL (≈ 4.59 µM) | 4 µg/mL (≈ 9.19 µM) | 2 µg/mL (≈ 4.59 µM) | 32 µg/mL (≈ 73.5 µM) | 2 µg/mL (≈ 4.59 µM) | 1 µg/mL (≈ 2.3 µM) | CN1CCN(c2c(F)c(F)c3c(=O)c(C(=O)O)cn(-c4ccc(F)cc4)c3c2F)CC1 | – | – | – | –
7 | 4 µg/mL (≈ 10.5 µM) | 0.06 µg/mL (≈ 0.157 µM) | 0.5 µg/mL (≈ 1.31 µM) | 0.5 µg/mL (≈ 1.31 µM) | 0.25 µg/mL (≈ 0.656 µM) | 0.06 µg/mL (≈ 0.157 µM) | 0.5 µg/mL (≈ 1.31 µM) | 0.06 µg/mL (≈ 0.157 µM) | 0.06 µg/mL (≈ 0.157 µM) | 4 µg/mL (≈ 10.5 µM) | 0.015 µg/mL (≈ 0.0393 µM) | 0.03 µg/mL (≈ 0.0787 µM) | CN1CCN(c2c(F)c(F)c3c(=O)c(C(=O)O)cn(C4CC4)c3c2F)CC1 | 3.6 mg/kg | 0.35 mg/kg | 0.5 mg/kg | 2.1 mg/kg
8 | > 128 µg/mL | 0.5 µg/mL (≈ 1.47 µM) | 0.5 µg/mL (≈ 1.47 µM) | 0.25 µg/mL (≈ 0.735 µM) | 0.25 µg/mL (≈ 0.735 µM) | > 128 µg/mL | 0.5 µg/mL (≈ 1.47 µM) | > 128 µg/mL | 4 µg/mL (≈ 11.8 µM) | > 128 µg/mL | 2 µg/mL (≈ 5.88 µM) | 2 µg/mL (≈ 5.88 µM) | CCn1cc(C(=O)O)c(=O)c2c(F)c(F)c(N3CCCC3)c(F)c21 | – | – | – | –
9 | > 128 µg/mL | > 128 µg/mL | 8 µg/mL (≈ 20.4 µM) | 8 µg/mL (≈ 20.4 µM) | 128 µg/mL (≈ 327 µM) | > 128 µg/mL | > 128 µg/mL | > 128 µg/mL | > 128 µg/mL | > 128 µg/mL | > 128 µg/mL | 128 µg/mL (≈ 327 µM) | CCn1cc(C(=O)O)c(=O)c2c(N3CCCC3)c(F)c(N3CCCC3)c(F)c21 | – | – | – | –
10 | 8 µg/mL (≈ 22.8 µM) | 0.12 µg/mL (≈ 0.342 µM) | 0.5 µg/mL (≈ 1.42 µM) | 0.5 µg/mL (≈ 1.42 µM) | 0.5 µg/mL (≈ 1.42 µM) | 0.25 µg/mL (≈ 0.712 µM) | 0.5 µg/mL (≈ 1.42 µM) | 0.25 µg/mL (≈ 0.712 µM) | 0.12 µg/mL (≈ 0.342 µM) | 4 µg/mL (≈ 11.4 µM) | 0.06 µg/mL (≈ 0.171 µM) | 0.06 µg/mL (≈ 0.171 µM) | CCn1cc(C(=O)O)c(=O)c2cc(F)c(N3CCN(C)CC3)c(F)c21 | – | – | – | –
11 | 32 µg/mL (≈ 85.9 µM) | 2 µg/mL (≈ 5.37 µM) | 1 µg/mL (≈ 2.69 µM) | 1 µg/mL (≈ 2.69 µM) | 0.5 µg/mL (≈ 1.34 µM) | 8 µg/mL (≈ 21.5 µM) | 1 µg/mL (≈ 2.69 µM) | 8 µg/mL (≈ 21.5 µM) | 4 µg/mL (≈ 10.7 µM) | 64 µg/mL (≈ 172 µM) | 4 µg/mL (≈ 10.7 µM) | 4 µg/mL (≈ 10.7 µM) | CCn1cc(C(=O)O)c(=O)c2c(F)c(F)c(N3CCSCC3)c(F)c21 | – | – | – | –

Row | SMILES | MIC (Enterococcus faecalis) | MIC (Serratia marcescens) | MIC (Staphylococcus aureus [1]) | MIC (Staphylococcus aureus [2]) | MIC (Staphylococcus aureus [3]) | MIC (Klebsiella pneumoniae) | MIC (Staphylococcus aureus [4]) | MIC (Enterobacter cloacae) | MIC (Escherichia coli [5]) | MIC (Pseudomonas aeruginosa) | MIC (Escherichia coli [6]) | MIC (Escherichia coli [7]) | ED50 (Staphylococcus aureus [8]) | ED50 (Escherichia coli [9]) | ED50 (Escherichia coli [10]) | ED50 (Staphylococcus aureus [11])
12 | O=C(O)c1cn(C2CC2)c2cc(N3CCNCC3)c(F)cc2c1=O [CIPROFLOXACIN] | 2 µg/mL (≈ 6.04 µM) | 0.008 µg/mL (≈ 0.0241 µM) | 0.5 µg/mL (≈ 1.51 µM) | 1 µg/mL (≈ 3.02 µM) | 0.12 µg/mL (≈ 0.362 µM) | 0.03 µg/mL (≈ 0.0905 µM) | 1 µg/mL (≈ 3.02 µM) | – | – | – | – | – | – | – | – | –
13 | CCn1cc(C(=O)O)c(=O)c2cc(F)c(N3CCN(C)CC3)cc21 [PEFLOXACIN] | 4 µg/mL (≈ 12 µM) | – | 0.5 µg/mL (≈ 1.5 µM) | 0.5 µg/mL (≈ 1.5 µM) | 0.25 µg/mL (≈ 0.75 µM) | 0.25 µg/mL (≈ 0.75 µM) | 0.5 µg/mL (≈ 1.5 µM) | – | – | 4 µg/mL (≈ 12 µM) | 0.06 µg/mL (≈ 0.18 µM) | – | 3.1 mg/kg | 0.4 mg/kg | 1.1 mg/kg | 2 mg/kg
